From PubChem
Wee1 stabilizer = human Wee1 degradation inhibition, primary screen; reporter increase, % at 5 µM; HeLa Luc-Wee1K328M stability, luciferase luminescence; 100% = proteasome inhibitor MG132 effect; hit rate 1.2% among 220,000;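 active means activation above the mean of all tested compounds plus 3 SD, set per screening run, cut at about 8.8% in these data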;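 further: cells exposed to compound for 20 h before luminescence read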
Target sequence (P30291 whole entry K328M): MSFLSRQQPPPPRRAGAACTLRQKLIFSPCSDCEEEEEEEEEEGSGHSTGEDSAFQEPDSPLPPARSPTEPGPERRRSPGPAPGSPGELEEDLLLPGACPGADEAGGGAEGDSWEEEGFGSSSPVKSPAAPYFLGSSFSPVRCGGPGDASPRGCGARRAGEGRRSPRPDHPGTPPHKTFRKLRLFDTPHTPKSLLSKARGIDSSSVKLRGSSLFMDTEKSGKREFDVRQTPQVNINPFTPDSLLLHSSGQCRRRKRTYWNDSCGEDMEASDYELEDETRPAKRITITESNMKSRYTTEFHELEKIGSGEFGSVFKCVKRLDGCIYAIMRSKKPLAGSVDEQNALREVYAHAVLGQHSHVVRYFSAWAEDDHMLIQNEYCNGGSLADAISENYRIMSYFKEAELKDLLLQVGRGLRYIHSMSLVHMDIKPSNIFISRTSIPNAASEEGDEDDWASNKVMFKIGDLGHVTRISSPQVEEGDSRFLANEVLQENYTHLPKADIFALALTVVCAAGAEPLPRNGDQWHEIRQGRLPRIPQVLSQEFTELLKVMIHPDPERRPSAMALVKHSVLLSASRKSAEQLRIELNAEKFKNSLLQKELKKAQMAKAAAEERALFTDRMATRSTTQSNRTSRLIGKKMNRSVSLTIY
Mdm2 ligase inh = Mdm2 E3 ligase (human) inhibition; Q00987; cell-based MDM2 ubiquitination luciferase reporter, 2 h; 0 = plate control, 100 = twice control, blank-subtracted; signal enhancement, % at 5 µM; hit rate 0.11% among 210,000;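 active means signal enhancement of 30% or more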;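 further: luminescence tracks abundance of the self-degrading MDM2-luciferase fusion protein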
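Assay system: mammalian cells stably expressing self-ubiquitinating, self-degrading MDM2 E3–luciferase fusion. Quantity: 2000 cells in each well. Medium: DMEM culture medium. Compound dosing: single-point 5 µM. Timing: cell settling 4 h, compound treatment 2 h, both 37 °C. Technique: luciferase luminescence. Read-out basis: percent signal gain over controls, blank-subtracted. Benchmarks: plate controls and plate blanks.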
APP 5'UTR act = APP 5'UTR luciferase reporter activation. activation, % at 2 µM. AID 1276. hit rate 1% among 190,000. SH-SY5Y APP 5'UTR luciferase reporter, luminescence; zero percent = DMSO vehicle wells;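 active means activation above a set limit, based on mean plus 3 SD of controls, cut at about 140% in these data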
STAT1 activator = increases IFN-gamma driven STAT1 reporter signal; AID 932; hit rate 2.6% among 200,000; NIH 3T3 STAT1-luciferase reporter, luminescence; 100% = IFN-gamma alone, no compound; activation (% of control), % at 5.5 µM;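 active means activation above the screen-wide mean activation plus 3 SD, cut at about 130% in these data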
p97 ATPase inh = human p97 ATPase inhibition; P55072; recombinant p97 ATPase, Kinase-Glo ATP luminescence, 3 h; inhibition, % at 8 µM; hit rate 0.42% among 220,000; AID 1481; in the data active means inhibition above about 15%
NF-kB neuron act = NF-kB expression increase, human neuronal cells. NF-kB reporter expression; hits give high values. fold change at 12.5 µM. hit rate 1.6% among 190,000. AID 1239; in the data active means fold change above about 3.3
A number is an active result; i = inactive; nt = not tested or not shown. This is a sample that favours compounds with a hit; in the whole collection about 4.6% have one here.

SMILES	Wee1 stabilizer	Mdm2 ligase inh	APP 5'UTR act	STAT1 activator	p97 ATPase inh	NF-kB neuron act
O=C(Cn1ncc(Cl)c(Cl)c1=O)NC1CCS(=O)(=O)C1 (stereo not drawn)	9.5	nt	nt	nt	i	nt
O=c1c2ccccc2nc2ccc(N3CCOCC3)nn12	i	i	i	i	i	i
COc1ccc2oc(=O)c(-c3nc(C)cs3)cc2c1	i	i	199.3	134.7	i	i
CCc1c(C)sc(NC(=O)/C=C/C(=O)O)c1C(N)=O	i	i	i	i	i	i
O=C(O)/C=C/C(=O)Nc1ccc(C(=O)c2ccccc2)cc1	i	i	i	i	i	i
COc1ccc(/C=C(\C#N)C(=O)NCC(c2ccc(F)cc2)N2CCOCC2)cc1 (stereo not drawn)	i	nt	nt	nt	i	nt
CN(C)S(=O)(=O)c1ccc(Cl)c(-c2nnc3n2CCCCC3)c1	i	i	i	i	i	i
COc1cccc(OC)c1-c1nn(-c2ncc(C(F)(F)F)cc2Cl)c(=O)o1	i	nt	nt	nt	i	nt
Cc1ccc(-c2csc(Cc3nc(-c4cc5ccccc5oc4=O)cs3)n2)cc1	i	i	i	i	i	i
CCc1ccc(NC(=O)CCc2nc3ccccc3[nH]2)cc1	9.5	i	i	i	i	i
COc1ccc(C2C(CC(=O)O)=C(O)C(=O)N2c2ccccc2)cc1 (stereo not drawn)	i	34	i	i	i	i
CCn1c(CCCOc2ccc(Cl)cc2Cl)n[nH]c1=S	i	i	i	i	i	i
CC(=O)Nc1cccc(C(=O)N/N=C/c2ccccc2F)c1	i	i	i	143.1	i	i
NNC(=O)c1ccc(CSc2nc3ccccc3[nH]2)cc1	i	i	i	i	i	i
COc1ccc(-n2nc3cc(C)c(NC(=O)C(C)C)cc3n2)cc1	i	i	i	139	i	i
CCCC(=O)Nc1nc2ccc(OCC)cc2s1	i	i	i	150	i	4.3
COCCNC(=O)CSc1nnc(CCCN2C(=O)c3cccc4cccc(c34)C2=O)n1-c1ccccc1	i	i	i	i	i	i
CN(C)S(=O)(=O)c1ccc(C(=O)OCn2nnc3ccccc3c2=O)cc1	i	i	i	i	i	i
COc1ccc(OC)c(N/C(=N/C(=S)Nc2ccccc2)Nc2nc(C)cc(C)n2)c1	i	i	nt	nt	i	nt
C=CCN(c1cccc(C(F)(F)F)c1)S(=O)(=O)c1cccc(C(=O)OCC(=O)NCCC)c1	i	116	i	i	i	i
NC(=O)c1ccccc1NC(=O)NC1CCCCC1	11	nt	i	i	i	i
Cc1cccc(-n2ncc3c(N4CCCC4)ncnc32)c1	i	nt	137.7	i	i	4.84
CSc1ccc(/C=C/C(=O)c2ccc(NC(C)=O)cc2)cc1	i	i	i	i	i	i
CCCN1C(=O)c2ccc(C(=O)Nc3nccs3)cc2C1=O	i	i	i	i	i	i
Cc1ccc(C2/C(=C(/O)c3cnn(-c4ccccc4)c3C)C(=O)C(=O)N2CCN2CCOCC2)o1 (stereo not drawn)	i	i	i	i	i	i
SMILES	Wee1 stabilizer	Mdm2 ligase inh	APP 5'UTR act	STAT1 activator	p97 ATPase inh	NF-kB neuron act
Cc1cccc(NC(=O)CCCSc2nc3ccccc3[nH]2)c1	10	i	i	i	i	i
O=C(O)c1ccn2c(C(=O)c3ccccc3)c(-c3ccccc3)cc2c1	i	i	nt	nt	i	nt
O=C(C1=C(O)C(=O)N(c2nccs2)C1c1ccccc1)c1cc2ccccc2o1 (stereo not drawn)	i	i	nt	nt	i	nt
O=C(COC(=O)CCC(=O)c1cccs1)NC1CC1	i	i	i	i	i	i
Oc1c(C=Nc2cccnc2)sc2ccccc12	i	i	i	i	i	i
CCc1cc(C(=O)Nc2ccccc2)cs1	i	i	i	134.8	i	3.74
Cn1c(SCC(=O)c2ccccc2)nnc1-c1ccc(O)cc1	i	i	i	129.4	i	i
c1csc(-c2nc3ccccc3s2)c1	i	i	nt	nt	i	nt
Cc1ccc(Sc2ncnc3onc(C)c23)c(C)c1	9.1	i	i	i	i	i
Fc1cccc(Cl)c1Cn1nnc(-c2ccc3c(c2)OCO3)n1	i	i	i	i	i	3.57
Cc1ccn2cc(CSc3ccccc3)nc2c1	i	i	172	131	i	6.3
O=C(N=Nc1c(O)[nH]c2ccccc12)c1cccs1	i	i	154.3	140.7	i	5.62
CC1CCN(C(=O)c2cc(-c3ccccc3O)on2)CC1	i	i	i	i	i	7.28
CCc1ccc(NC(=O)Cn2cccc2)cc1	i	i	i	i	i	i
COc1cccc(-c2cc(C(F)(F)F)n3nc(C(=O)N4CCCCC4c4cccnc4)cc3n2)c1 (stereo not drawn)	i	i	i	i	i	i
Brc1ccc(-c2csc(NC3=NCCCCC3)n2)cc1	i	i	i	134.2	i	i
O=C(NCc1cccnc1)c1ccc([N+](=O)[O-])o1	i	i	i	i	i	5.3
Cc1ccc(S(=O)(=O)NC(C)(C)CSc2nnc(Nc3ccccc3)s2)cc1	i	i	i	i	i	i
Cc1onc(-c2c(Cl)cccc2Cl)c1C(=O)c1ccccc1	i	i	nt	nt	i	nt
C=C(C)c1cccc(C(C)(C)NC(=O)N(Cc2ccccc2)Cc2ccco2)c1	16.2	i	i	i	i	i
Cc1cc(N/C=C\c2nnnn2-c2ccccc2)no1	i	i	i	i	i	i
Cc1ccc(C(=O)c2cc([N+](=O)[O-])ccc2N2CCOCC2)c(C)c1	i	i	i	i	i	5.36
CCOC(=O)N1CCN(C(=O)c2cc3c(s2)-c2ccccc2OC3)CC1	i	i	i	i	i	i
O=C(CSCc1ccccc1)N1CCN(c2ccccc2)CC1	9.0	i	i	i	i	i
c1csc(-c2noc(COc3ccc4c(c3)CCCC4)n2)c1	i	i	i	132.1	i	4.4
SMILES	Wee1 stabilizer	Mdm2 ligase inh	APP 5'UTR act	STAT1 activator	p97 ATPase inh	NF-kB neuron act
CCOc1ccc(N2C(=O)Nc3ccccc3C2(O)C(=O)NCc2ccc3c(c2)OCO3)cc1 (stereo not drawn)	i	i	i	i	i	i
CC(C)(C)NC(=O)CSc1nc2ccccc2c(=O)[nH]1	9.6	i	nt	nt	i	nt
COc1ccc(-c2nc(CSCC(=O)NCCC3=CCCCC3)c(C)o2)cc1OC	i	i	i	i	i	i
Cc1ccc(C(=O)Nc2ccc3nccnc3c2)cc1	i	i	144.6	i	i	8.38
O=C(CSc1ccc(Cl)cc1)Nc1cccc(-c2nc3ccccc3[nH]2)c1	i	i	i	i	i	i
Cc1ccc2nc(NC(=O)c3ccco3)sc2c1	i	i	i	i	i	i
Nc1ccc(-c2nc3ccc(C(=O)O)cc3s2)cc1	i	i	i	i	i	9.23
